For assay [1], the target named is T1, Integrin alpha-5/beta-1 (Homo sapiens, UniProt P05556+P08648). Briefly: Inhibition of alpha5beta1 integrin-mediated human K562 cell adhesion to fibronectin incubated for 30 mins before plating measured after 1 hr. The assay is classed as protein-complex assay. A digest of the protocol:
(§1)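 Cells pre-incubated with a range of compound concentrations for 30 min at room temperature. Then 50000 cells/well plated on fibronectin (10 µg/mL) coated overnight at 4°C and left 1 h at room temperature. After PBS washes, adherent cells were quantified by hexosaminidase activity: 4-nitrophenyl-N-acetyl-β-D-glucosaminide in citrate buffer pH 5 with Triton X-100, stopped with glycine/EDTA pH 10.4, read at 405 nm. Quadruplicates, at least three repeats; IC50 fitted.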
Target sequence in this assay (P05556 21-798 limits assumed): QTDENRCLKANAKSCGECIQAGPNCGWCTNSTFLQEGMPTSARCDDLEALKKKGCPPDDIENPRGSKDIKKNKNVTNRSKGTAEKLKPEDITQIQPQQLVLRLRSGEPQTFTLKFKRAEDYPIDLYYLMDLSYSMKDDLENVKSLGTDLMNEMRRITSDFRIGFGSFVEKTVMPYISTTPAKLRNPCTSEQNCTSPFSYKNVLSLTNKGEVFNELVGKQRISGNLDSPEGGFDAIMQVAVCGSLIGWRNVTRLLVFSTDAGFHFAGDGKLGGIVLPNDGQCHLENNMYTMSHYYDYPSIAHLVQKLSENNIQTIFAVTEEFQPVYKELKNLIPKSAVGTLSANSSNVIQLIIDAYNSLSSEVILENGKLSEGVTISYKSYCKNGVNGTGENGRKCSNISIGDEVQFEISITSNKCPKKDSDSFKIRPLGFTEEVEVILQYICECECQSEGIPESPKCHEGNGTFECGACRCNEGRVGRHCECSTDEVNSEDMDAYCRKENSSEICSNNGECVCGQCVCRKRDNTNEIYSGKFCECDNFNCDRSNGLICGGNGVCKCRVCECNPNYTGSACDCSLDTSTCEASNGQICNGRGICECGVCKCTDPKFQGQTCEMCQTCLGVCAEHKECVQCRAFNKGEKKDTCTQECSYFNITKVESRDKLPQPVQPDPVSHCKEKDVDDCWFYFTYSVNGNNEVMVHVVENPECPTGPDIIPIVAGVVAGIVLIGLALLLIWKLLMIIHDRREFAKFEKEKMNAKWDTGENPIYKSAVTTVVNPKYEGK
Target sequence in this assay (P08648 42-894 limits assumed): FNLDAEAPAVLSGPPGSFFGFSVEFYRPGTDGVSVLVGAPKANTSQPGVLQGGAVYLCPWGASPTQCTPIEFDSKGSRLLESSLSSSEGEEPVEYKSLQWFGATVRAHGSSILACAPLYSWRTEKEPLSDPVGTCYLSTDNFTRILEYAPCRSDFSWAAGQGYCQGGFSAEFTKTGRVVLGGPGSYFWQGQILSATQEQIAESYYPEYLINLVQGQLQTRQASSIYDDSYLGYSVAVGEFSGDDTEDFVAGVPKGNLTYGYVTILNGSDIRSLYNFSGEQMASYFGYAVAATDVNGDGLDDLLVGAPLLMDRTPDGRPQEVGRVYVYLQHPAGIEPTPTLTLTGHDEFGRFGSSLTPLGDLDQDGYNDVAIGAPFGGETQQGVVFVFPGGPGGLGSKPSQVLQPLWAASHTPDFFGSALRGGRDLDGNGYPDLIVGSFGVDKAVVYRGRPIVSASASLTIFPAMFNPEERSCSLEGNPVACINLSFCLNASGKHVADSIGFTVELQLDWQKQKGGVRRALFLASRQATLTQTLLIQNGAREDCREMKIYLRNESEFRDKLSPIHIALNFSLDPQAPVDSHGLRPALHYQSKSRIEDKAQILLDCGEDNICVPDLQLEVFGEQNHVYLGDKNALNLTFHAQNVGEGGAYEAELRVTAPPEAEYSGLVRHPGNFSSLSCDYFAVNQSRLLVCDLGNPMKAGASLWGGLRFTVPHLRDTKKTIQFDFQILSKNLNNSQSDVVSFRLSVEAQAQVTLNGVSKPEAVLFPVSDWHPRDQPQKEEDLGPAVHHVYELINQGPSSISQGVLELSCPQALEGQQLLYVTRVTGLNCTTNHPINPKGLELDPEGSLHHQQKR
Target sequence in this assay (P08648 895-1049 limits assumed): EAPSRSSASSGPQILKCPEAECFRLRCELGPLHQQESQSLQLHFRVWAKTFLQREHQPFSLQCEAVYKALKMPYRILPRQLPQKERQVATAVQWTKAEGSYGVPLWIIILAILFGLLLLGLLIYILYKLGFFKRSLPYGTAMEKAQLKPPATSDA

Assay [2] has as its target T2, Integrin alpha-V/beta-3 (Homo sapiens, UniProt P05106+P06756). Briefly: Inhibition of alphaVbeta3 integrin-mediated human SK-MEL-24 cell adhesion to fibronectin incubated for 30 mins before plating measured after 1 hr. In kind it is protein-complex assay. A digest of the protocol:
as §1
Target sequence in this assay (P05106 27-788 limits assumed): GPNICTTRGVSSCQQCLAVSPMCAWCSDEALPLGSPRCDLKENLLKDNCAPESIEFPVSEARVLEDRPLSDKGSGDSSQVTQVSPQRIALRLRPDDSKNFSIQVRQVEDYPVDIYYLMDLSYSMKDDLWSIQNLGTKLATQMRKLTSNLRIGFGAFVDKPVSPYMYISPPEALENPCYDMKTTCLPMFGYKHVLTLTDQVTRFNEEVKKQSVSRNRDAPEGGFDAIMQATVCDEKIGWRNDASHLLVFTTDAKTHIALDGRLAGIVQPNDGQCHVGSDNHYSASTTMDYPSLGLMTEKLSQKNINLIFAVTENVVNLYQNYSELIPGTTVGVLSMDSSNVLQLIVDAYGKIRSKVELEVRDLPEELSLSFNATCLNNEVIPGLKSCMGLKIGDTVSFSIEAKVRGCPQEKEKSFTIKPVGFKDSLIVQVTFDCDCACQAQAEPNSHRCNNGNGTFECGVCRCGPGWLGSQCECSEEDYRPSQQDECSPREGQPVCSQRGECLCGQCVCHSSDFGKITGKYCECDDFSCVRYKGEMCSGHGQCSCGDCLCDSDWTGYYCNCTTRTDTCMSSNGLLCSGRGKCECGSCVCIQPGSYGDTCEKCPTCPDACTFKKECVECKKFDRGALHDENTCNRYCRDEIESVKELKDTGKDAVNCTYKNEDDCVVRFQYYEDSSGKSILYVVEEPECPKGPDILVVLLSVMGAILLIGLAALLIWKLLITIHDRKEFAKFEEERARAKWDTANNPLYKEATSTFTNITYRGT
Target sequence in this assay (P06756 31-889 limits assumed): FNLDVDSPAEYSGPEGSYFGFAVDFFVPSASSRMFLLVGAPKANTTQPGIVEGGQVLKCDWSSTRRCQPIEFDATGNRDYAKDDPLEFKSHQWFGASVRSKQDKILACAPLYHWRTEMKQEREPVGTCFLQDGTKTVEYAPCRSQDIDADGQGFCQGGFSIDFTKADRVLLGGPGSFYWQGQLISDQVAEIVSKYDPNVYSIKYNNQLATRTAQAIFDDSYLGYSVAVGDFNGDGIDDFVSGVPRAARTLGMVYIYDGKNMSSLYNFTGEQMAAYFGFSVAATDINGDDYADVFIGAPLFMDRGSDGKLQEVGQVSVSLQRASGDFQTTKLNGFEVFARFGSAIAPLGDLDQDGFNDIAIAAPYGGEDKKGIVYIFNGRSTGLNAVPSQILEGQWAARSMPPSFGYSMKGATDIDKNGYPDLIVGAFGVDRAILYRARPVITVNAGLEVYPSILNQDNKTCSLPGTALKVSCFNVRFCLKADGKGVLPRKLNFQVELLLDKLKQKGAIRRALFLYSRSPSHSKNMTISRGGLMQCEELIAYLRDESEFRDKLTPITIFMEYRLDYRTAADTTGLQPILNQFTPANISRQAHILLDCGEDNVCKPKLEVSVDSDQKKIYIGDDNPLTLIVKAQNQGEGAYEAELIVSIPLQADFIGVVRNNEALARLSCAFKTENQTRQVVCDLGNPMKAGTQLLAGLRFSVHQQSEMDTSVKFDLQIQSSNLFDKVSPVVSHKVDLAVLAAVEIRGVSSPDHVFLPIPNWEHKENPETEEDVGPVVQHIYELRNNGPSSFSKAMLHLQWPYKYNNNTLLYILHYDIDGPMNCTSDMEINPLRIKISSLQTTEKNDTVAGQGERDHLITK
Target sequence in this assay (P06756 891-1048 limits assumed): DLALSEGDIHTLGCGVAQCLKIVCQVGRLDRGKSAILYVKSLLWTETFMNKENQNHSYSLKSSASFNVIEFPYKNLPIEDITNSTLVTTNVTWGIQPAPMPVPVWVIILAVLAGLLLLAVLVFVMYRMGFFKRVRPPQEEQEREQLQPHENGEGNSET

Assay [3] concerns the target T1, Integrin alpha-5/beta-1. Briefly: Inhibition of alpha5beta1 integrin in human K562 cells assessed as inhibition of fibronectin-induced ERK1/2 phosphorylation at 10 uM incubated for 60 mins prior to fibronectin challenge measured after 60 mins by Western blotting analysis. In kind it is cell-based. A digest of the protocol: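 K562 cells, PMA-differentiated (25 ng/mL for 40 h), then serum-starved 16 h in RPMI-1640 with 1% FBS. Compound at 10 µM for 60 min in suspension, then plated 60 min on fibronectin (10 µg/ml)-coated, 1% BSA-blocked plates. Suspension cells served as control and PMA 65 nM as positive control. Lysates run on 12% SDS-PAGE and blotted for phospho- and total ERK1/2. pERK normalized to total ERK by densitometry; mean ± SEM, n=6.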
In general terms: Immunoblotting shows a protein as a band on a membrane.

In assay [4] the target is T2, Integrin alpha-V/beta-3. As to the kind of experiment: Inhibition of alphaVbeta3 integrin in human DAOY cells assessed as inhibition of fibronectin-induced ERK1/2 phosphorylation at 10 uM incubated for 30 mins prior to fibronectin challenge measured after 90 mins by Western blotting analysis. The assay is classed as cell-based. The gist of the method: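 DAOY medulloblastoma cells serum-starved 16 h in DMEM, detached, then given compound at 10 µM for 30 min. Plated 90 min on fibronectin (10 µg/ml)-coated, BSA-blocked plates; suspension cells as control. Lysed with phosphatase inhibitors, separated on 12% SDS-PAGE and immunoblotted for phospho-ERK1/2 and total ERK1/2.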

Assay [5] concerns the target T2, Integrin alpha-V/beta-3. Briefly: Inhibition of alphaVbeta3 integrin-mediated human DAOY cell adhesion to fibronectin incubated for 30 mins before plating measured after 1 hr. In kind it is protein-complex assay. A digest of the protocol: as §1

Calls of active or inactive are those of the source. The calls are words filed in the database; no cut-off is given here.

As a reminder, the IC50 is the concentration needed to halve the response being measured.

`C/C=C1\C(=O)N(CC(=O)O)C(=O)N(Cc2ccc(NC(=O)CN)cc2)C1C(C)C` (configuration not stated): the IC50 at Integrin alpha-5/beta-1 [1] and against Integrin alpha-V/beta-3 [2] was > 100000 nM in each case.

`C/C=C(\C(=O)NCC(=O)O)C(NCc1ccc(N)cc1)C(C)C` (configuration not stated): the concentration for half-maximal inhibition (IC50) worked out at 220 nM against Integrin alpha-5/beta-1 [1] and 2000 nM against Integrin alpha-V/beta-3 [2].

`CCCN(C(=O)CC(=O)O)C1=C(C)CC(c2ccccc2)N([C@@H](C)c2ccc(N)cc2)C1=O` (some centres not stated): the results for the IC50 at Integrin alpha-5/beta-1 [1] and against Integrin alpha-V/beta-3 [2] were 57 nM and 71 nM, respectively.

With `C/C=C(\C(=O)O)C(NCc1ccc(N)cc1)C(C)C` (configuration not stated), the 50% inhibitory concentration (IC50) at Integrin alpha-5/beta-1 [1] worked out at 9800 nM; on Integrin alpha-V/beta-3 [2], 1490 nM.

For the molecule H-GRGDNP-OH, the half-maximal inhibitory concentration (IC50) on Integrin alpha-5/beta-1 [1] was > 100000 nM; against Integrin alpha-V/beta-3 [2], 230 nM.

H-GRGDTP-OH: the concentration for half-maximal inhibition (IC50) was determined as 930 nM at Integrin alpha-5/beta-1 [1] and 0.62 nM against Integrin alpha-V/beta-3 [2].

Consider `C/C=C(\C(=O)O)C(C)NCc1ccc(N)cc1` (configuration not stated), for which the concentration for half-maximal inhibition (IC50) is 19 nM on Integrin alpha-5/beta-1 [1] and > 100000 nM against Integrin alpha-V/beta-3 [2].

On to `C/C=C(\C(=O)O)C(NCc1ccc(N)cc1)C1CCCCC1` (configuration not stated), for which the IC50 against Integrin alpha-5/beta-1 [1] is 2100 nM; on Integrin alpha-V/beta-3 [2], 830 nM.

Take `C/C=C(\C(=O)NCC(=O)O)C(NCc1ccc(NC(=O)CN)cc1)C(C)C` (configuration not stated): the inhibition result at Integrin alpha-5/beta-1 [3], on Integrin alpha-V/beta-3 [4] and at Integrin alpha-V/beta-3 [5] was “Active” throughout. The IC50 on Integrin alpha-5/beta-1 [1] was 170 nM; against Integrin alpha-V/beta-3 [2] it was 270 nM.

On to `CC1=C(C(=O)NCc2ccc(N)cc2)C(C(C)C)N(C(=O)CC(=O)O)O1` (configuration not stated), for which the IC50 is 1050 nM on Integrin alpha-5/beta-1 [1] and 8800 nM against Integrin alpha-V/beta-3 [2].

Regarding `C/C=C(\C(=O)NCC(=O)O)C(C)NCc1ccc(N)cc1` (configuration not stated), the figures for the concentration for half-maximal inhibition (IC50) against Integrin alpha-5/beta-1 [1] and against Integrin alpha-V/beta-3 [2] were 9800 nM and 120 nM, respectively. Besides, the inhibition result at Integrin alpha-V/beta-3 [4] and on Integrin alpha-V/beta-3 [5] was “Active” each time.

Source of the values: ChEMBL document CHEMBL2417442, “Modulation of αvβ₃- and α₅β₁-integrin-mediated adhesion by dehydro-β-amino acids containing peptidomimetics” (Eur J Med Chem, 2013).
